From ChEMBL document CHEMBL1268999, “Triazolyl tryptoline derivatives as β-secretase inhibitors” (Bioorg Med Chem Lett, 2010)

How the values were obtained:
Beta-secretase 1 [1] = molecular target: T1, Beta-secretase 1 (Homo sapiens, UniProt P56817); assay: Inhibition of human BACE1 at 5 uM
Procedure, shortened: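 Recombinant human BACE1 enzymatic assay with a FRET substrate (fluorescence resonance energy transfer read-out). Candidates were crude Cu(I)-catalysed azide–alkyne products made in microtiter plates with more than 80% conversion by LC–MS. They were diluted in 50 mM sodium acetate (pH 4.5) to 25 mM stocks, based on azide input.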

Beta-secretase 1 [2] = molecular target: T1, Beta-secretase 1; assay: Inhibition of human recombinant BACE1 by FRET assay
Procedure, shortened: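 Recombinant human BACE1 assayed by fluorescence resonance energy transfer (FRET) cleavage of a FRET substrate. They were diluted in 50 mM sodium acetate (pH 4.5) to 25 mM stocks, based on azide input. A purified resynthesised compound was also tested.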

Cathepsin D = Cathepsin D (Homo sapiens, UniProt P07339); assay: Inhibition of human recombinant Cathepsin D by FRET assay
Chain of Cathepsin D (P07339 65-162 limits assumed): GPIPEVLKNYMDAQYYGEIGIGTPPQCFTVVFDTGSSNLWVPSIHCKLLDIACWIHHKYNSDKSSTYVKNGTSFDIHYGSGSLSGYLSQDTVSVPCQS
Chain of Cathepsin D (P07339 169-412 limits assumed): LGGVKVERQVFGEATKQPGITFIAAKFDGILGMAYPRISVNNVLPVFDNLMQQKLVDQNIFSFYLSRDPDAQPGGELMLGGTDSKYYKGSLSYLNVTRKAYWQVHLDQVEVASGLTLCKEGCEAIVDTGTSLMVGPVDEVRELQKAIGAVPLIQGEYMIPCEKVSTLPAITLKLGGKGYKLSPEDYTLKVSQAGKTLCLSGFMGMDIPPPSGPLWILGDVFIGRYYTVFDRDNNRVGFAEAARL

Cytochrome P450 2D6 = Cytochrome P450 2D6 (Homo sapiens, UniProt P10635); assay: Inhibition of CYP2D6; format: ADME
Chain of Cytochrome P450 2D6 (P10635 whole entry): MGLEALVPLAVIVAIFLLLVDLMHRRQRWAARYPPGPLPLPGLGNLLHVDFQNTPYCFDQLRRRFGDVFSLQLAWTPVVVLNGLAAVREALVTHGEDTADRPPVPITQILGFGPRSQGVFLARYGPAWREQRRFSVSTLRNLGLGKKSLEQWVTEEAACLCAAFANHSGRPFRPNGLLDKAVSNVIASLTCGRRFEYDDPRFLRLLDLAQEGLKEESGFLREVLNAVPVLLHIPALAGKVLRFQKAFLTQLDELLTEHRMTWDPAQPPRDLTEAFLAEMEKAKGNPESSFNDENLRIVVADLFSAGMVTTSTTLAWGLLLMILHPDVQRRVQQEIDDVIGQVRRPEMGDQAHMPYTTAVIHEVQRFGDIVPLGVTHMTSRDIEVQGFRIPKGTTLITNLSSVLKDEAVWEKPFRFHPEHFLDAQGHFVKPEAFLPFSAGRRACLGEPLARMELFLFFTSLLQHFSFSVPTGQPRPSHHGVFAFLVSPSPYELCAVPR
Procedure, shortened: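 CYP2D6 inhibition reported as a categorical score, where 0 = non-inhibitor.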

[3] = Protein binding in plasma; format: ADME, cell-free; settings: read-out: PPB
Procedure, shortened: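 Plasma protein binding reported as a categorical level: 1 = binding >90%; 2 = binding >95%.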

Hepatocyte = assay: Toxicity in hepatocytes; format: cell-based
Rattus norvegicus = assay: Toxicity in po dosed rat; format: organism-based; settings: in vivo
[4] = Solubility of the compound; format: physicochemical
Procedure, shortened: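 Aqueous solubility reported as a categorical level on a 0–3 scale, where 0 = extremely low and 3 = good.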

T1 sequence (P56817 whole entry): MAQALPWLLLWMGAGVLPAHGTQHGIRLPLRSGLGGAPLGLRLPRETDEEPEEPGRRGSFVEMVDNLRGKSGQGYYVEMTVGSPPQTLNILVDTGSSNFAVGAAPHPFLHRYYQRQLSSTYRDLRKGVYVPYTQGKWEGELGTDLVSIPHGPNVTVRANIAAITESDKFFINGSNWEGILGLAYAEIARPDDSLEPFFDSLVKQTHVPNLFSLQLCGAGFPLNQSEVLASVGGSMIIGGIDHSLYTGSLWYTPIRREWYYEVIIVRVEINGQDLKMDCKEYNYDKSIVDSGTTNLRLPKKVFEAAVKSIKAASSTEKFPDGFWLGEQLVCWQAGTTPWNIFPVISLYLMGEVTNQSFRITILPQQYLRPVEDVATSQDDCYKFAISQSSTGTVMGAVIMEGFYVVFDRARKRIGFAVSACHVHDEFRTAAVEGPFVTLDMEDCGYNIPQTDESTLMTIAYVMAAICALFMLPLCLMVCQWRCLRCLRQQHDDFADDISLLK

SMILES | inhibition (Beta-secretase 1 [1]) [%] | further results
OC1(c2cn(C[C@@H]3Cc4c([nH]c5ccccc45)CN3)nn2)c2ccccc2-c2ccccc21 | < 50 | –
CC(=O)CC(=O)NCc1cn(C[C@@H]2Cc3c([nH]c4ccccc34)CN2)nn1 | < 50 | –
OC1(c2cn(C[C@@H]3Cc4c([nH]c5ccccc45)CN3)nn2)CCCC1 | < 50 | –
c1ccc(SCc2cn(C[C@@H]3Cc4c([nH]c5ccccc45)CN3)nn2)cc1 | < 50 | –
OC/C=C/c1cn(C[C@@H]2Cc3c([nH]c4ccccc34)CN2)nn1 | < 50 | –
c1ccc2c3c([nH]c2c1)CN[C@H](Cn1cc(COC[C@H]2CO2)nn1)C3 | < 50 | –
COc1ccc2cc(-c3cn(C[C@@H]4Cc5c([nH]c6ccccc56)CN4)nn3)ccc2c1 | > 50 | IC50 (Beta-secretase 1 [2]): 1490 nM; IC50 (Cathepsin D): > 100000 nM
CC(=O)c1ccc(-c2cn(C[C@@H]3Cc4c([nH]c5ccccc45)CN3)nn2)cc1 | < 50 | –
OC(c1ccccc1)c1cn(C[C@@H]2Cc3c([nH]c4ccccc34)CN2)nn1 (some centres undefined) | < 50 | –
Cc1nnc(SCc2cn(C[C@@H]3Cc4c([nH]c5ccccc45)CN3)nn2)s1 | < 50 | –
CC[C@H]1CN2CCc3c([nH]c4ccccc34)[C@H]2C[C@@H]1C[C@@H]1NCCc2c1[nH]c1ccccc21 | – | inhibition (INH) (Cytochrome P450 2D6): Not Active; fraction unbound [3]: < 0.05; Activity (Hepatocyte): Toxic; LD50 (Rattus norvegicus): 235.5 µg/g; solubility [4]: Insoluble
Fc1cc(F)cc(-c2cn(C[C@@H]3Cc4c([nH]c5ccccc45)CN3)nn2)c1 | < 50 | –
Nc1cccc(-c2cn(C[C@@H]3Cc4c([nH]c5ccccc45)CN3)nn2)c1 | < 50 | –
CCOC(OCC)c1cn(C[C@@H]2Cc3c([nH]c4ccccc34)CN2)nn1 | < 50 | –
c1ccc2c3c([nH]c2c1)CN[C@H](Cn1cc(Cn2ccnc2)nn1)C3 | < 50 | –
c1ccc2c3c([nH]c2c1)CN[C@H](Cn1cc(-c2ccsc2)nn1)C3 | < 50 | –
c1ccc2c3c([nH]c2c1)CN[C@H](Cn1cc(COC2CCCCO2)nn1)C3 (some centres undefined) | < 50 | –
CC(O)c1cn(C[C@@H]2Cc3c([nH]c4ccccc34)CN2)nn1 (some centres undefined) | < 50 | –
Cc1ccc(-c2cn(C[C@@H]3Cc4c([nH]c5ccccc45)CN3)nn2)cc1 | < 50 | –
CCCC(O)c1cn(C[C@@H]2Cc3c([nH]c4ccccc34)CN2)nn1 (some centres undefined) | < 50 | –
N#CCCc1cn(C[C@@H]2Cc3c([nH]c4ccccc34)CN2)nn1 | < 50 | –
c1ccc2c(-c3cn(C[C@@H]4Cc5c([nH]c6ccccc56)CN4)nn3)cccc2c1 | < 50 | –
c1ccc2c3c([nH]c2c1)CNCC3 [TRYPTOLINE] | – | inhibition (INH) (Cytochrome P450 2D6): Not Active; fraction unbound [3]: < 0.1; Activity (Hepatocyte): Non-toxic; LD50 (Rattus norvegicus): 701500 µg/g; solubility [4]: Soluble
c1ccc(-c2ccc(-c3cn(C[C@@H]4Cc5c([nH]c6ccccc56)CN4)nn3)cc2)cc1 | < 50 | –
